Assay results as given in publication PMC11406440 (Food and chemical toxicology : an international journal …, 2024).

Tests used:
spleen = test: Spleen gene expression; assay type: in vivo, B6C3F1 mice; settings: PFHxS dermal, 28 days
Outline: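 Spleens came from female B6C3F1 mice given acetone vehicle or test compound (1.25–5% w/v, 25 μl/ear, both ears) daily for 28 days and necropsied about 24 h after the last dose. Gene expression was measured by qPCR and expressed as mean fold change relative to vehicle, with 5 mice/group. Significance used one-way ANOVA with Dunnett's or Kruskal-Wallis with Dunn's post-test.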

mice = settings: 7 days of 10 mg/kg oral exposure; ref Das et al., 2017; cited from earlier work

In the case of `O=S(=O)(O)C(F)(F)C(F)(F)C(F)(F)C(F)(F)C(F)(F)C(F)(F)F` [PFHxS, Perfluorohexane sulfonic acid], the “Spleen Abcg1 gene expression” value (spleen) was “increased”, the “Spleen Chac1 gene expression” value (spleen) was “increased” and the “Spleen Crim1 gene expression” value (spleen) was “increased”. For the same compound, the “Spleen Ctse gene expression” value (spleen) was “decrease”, the “Spleen Fbxo38 gene expression” value (spleen) was “increased” and the “Spleen Id1 gene expression” value (spleen) was “increased”. For the same compound, the “Spleen Il-10 gene expression” value (spleen) was “increased”, the “Spleen Tlr5 gene expression” value (spleen) was “increased” and the “Spleen Tlr6 gene expression” value (spleen) was “increased”. The “Spleen Tlr7 gene expression” value (spleen) was “increased”, the “Spleen Tlr8 gene expression” value (spleen) was “increased” and the “Increase in liver weight” value (mice) was ~ 60%.
